Data reported in ChEMBL document CHEMBL3867485, “Design, Conformation, and Crystallography of 2-Naphthyl Phenyl Ethers as Potent Anti-HIV Agents” (ACS Med Chem Lett, 2016).
≈ marks a conversion by molar mass, not a printed value.

Tests used:
[1] = Inhibition of wild-type HIV1 3B reverse transcriptase infected in human MT2 cells assessed as protection against viral infection by MTT assay; format: cell-based; conditions: Human immunodeficiency virus 1, 3B
How it was run: (§1)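 Human MT-2 T cells, run in triplicate. For antiviral activity, cells were infected with the HIV-1 IIIB strain, and EC50 was taken as the dose giving 50% protection of infected cells. For cytotoxicity, CC50 was the concentration that inhibited MT-2 cell growth by 50%.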

[2] = Cytotoxicity against human MT2 cells assessed as reduction in cell growth by MTT assay; format: toxicity, cell-based; how it was run: as §1
[3] = Aqueous solubility of the compound at pH 6.5 by shake-flask method; format: physicochemical

| solubility thermodynamic [3] [µg/mL] | Compound | EC50 [1] [nM] | CC50 [2] [nM] |
| --- | --- | --- | --- |
| – | N#Cc1ccc2c(Cl)cc(Oc3ccccc3OCCn3ccc(=O)[nH]c3=O)cc2c1 | 14 | 12000 |
| – | Cc1cc(Oc2ccccc2OCCn2ccc(=O)[nH]c2=O)c(C)c2cc(C#N)ccc12 | 3.5 | > 100000 |
| – | COCc1cc(Oc2ccccc2OCCn2ccc(=O)[nH]c2=O)c(C)c2cc(C#N)ccc12 | 15 | 16000 |
| – | N#Cc1cc2c(Oc3ccc(F)cc3OCCn3ccc(=O)[nH]c3=O)cc(F)cn2c1 | 0.4 | – |
| – | Cc1c(Oc2ccc(F)cc2OCCn2ccc(=O)[nH]c2=O)cc(F)c2ccc(C#N)cc12 | 3 | > 100000 |
| – | Cc1cc2ccc(C#N)cc2c(C)c1Oc1ccccc1OCCn1ccc(=O)[nH]c1=O | 160 | 5000 |
| – | Cc1cc(Oc2ccc(F)cc2OCCn2ccc(=O)[nH]c2=O)c(F)c2cc(C#N)ccc12 | 58 | 45000 |
| – | Cc1c(Oc2ccccc2OCCn2ccc(=O)[nH]c2=O)c(C)c2cc(C#N)ccc2c1C | 580 | > 100000 |
| 28.2 (≈ 65.4 µM) | Cc1c(Oc2ccccc2OCCn2ccc(=O)[nH]c2=O)cc(F)c2ccc(C#N)cc12 | 7.8 | > 100000 |
| – | N#Cc1ccc2ccc(Oc3ccc(F)cc3OCCn3ccc(=O)[nH]c3=O)cc2c1 | 26 | > 100000 |
| – | N#Cc1ccc2c(Cl)cc(Oc3ccc(F)cc3OCCn3ccc(=O)[nH]c3=O)cc2c1 | 24 | > 100000 |
| 20.6 (≈ 46 µM) | Cc1c(Oc2ccccc2OCCn2ccc(=O)[nH]c2=O)cc(Cl)c2ccc(C#N)cc12 | 6.2 | > 100000 |
| – | COc1cc(Oc2ccccc2OCCn2ccc(=O)[nH]c2=O)c(C)c2cc(C#N)ccc12 | 17 | > 100000 |
| – | Cc1c(Oc2ccc(Cl)cc2OCCn2ccc(=O)[nH]c2=O)cc(F)c2ccc(C#N)cc12 | 18 | 6000 |
| – | CCc1cc(Oc2ccccc2OCCn2ccc(=O)[nH]c2=O)c(C)c2cc(C#N)ccc12 | 6 | 12000 |
| – | Cc1cc(Oc2ccccc2OCCn2ccc(=O)[nH]c2=O)cc2cc(C#N)ccc12 | 4.9 | 6000 |
| – | N#Cc1ccc2ccc(Oc3ccccc3OCCn3ccc(=O)[nH]c3=O)cc2c1 | 22 | 15000 |
| – | Cc1c(Oc2ccccc2OCCn2ccc(=O)[nH]c2=O)cc(C(C)C)c2ccc(C#N)cc12 | 16 | 9000 |
| – | N#Cc1ccc2c(F)cc(Oc3ccc(F)cc3OCCn3ccc(=O)[nH]c3=O)c(Cl)c2c1 | 7 | 28000 |
| – | Cc1c(Oc2ccccc2OCCn2ccc(=O)[nH]c2=O)cc(CC2CC2)c2ccc(C#N)cc12 | 18 | 13000 |
| – | CCCc1cc(Oc2ccccc2OCCn2ccc(=O)[nH]c2=O)c(C)c2cc(C#N)ccc12 | 21 | 15000 |
| – | Cc1c(Oc2ccc(F)cc2OCCn2ccc(=O)[nH]c2=O)cc(Cl)c2ccc(C#N)cc12 | 3.6 | 82000 |
| – | N#Cc1ccc2c(F)cc(Oc3ccccc3OCCn3ccc(=O)[nH]c3=O)c(Cl)c2c1 | 5 | > 100000 |
| – | CCOc1cc(Oc2ccccc2OCCn2ccc(=O)[nH]c2=O)c(C)c2cc(C#N)ccc12 | 10 | > 100000 |
| – | N#Cc1ccc2cc(Oc3ccccc3OCCn3ccc(=O)[nH]c3=O)ccc2c1 | 1300 | 9000 |
| – | Cc1cc(Oc2ccccc2OCCn2ccc(=O)[nH]c2=O)c(Cl)c2cc(C#N)ccc12 | 5 | > 100000 |
| – | Cc1cc(Oc2ccc(F)cc2OCCn2ccc(=O)[nH]c2=O)c(C)c2cc(C#N)ccc12 | 1.9 | > 100000 |
